Data taken from PubChem BioAssay.
Results filed as inconclusive are left out.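 How the source made its calls, unless noted: active means viability increase at or above a cutoff of the median across tested compounds plus 3 SD (cut at about 8.5% in these data, passing the limit was not always enough); inconclusive means some gains above the cutoff, reason not given; inactive means the rest.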

What was measured:
[1] = S. cerevisiae growth inhibition in permissive medium (OD615), pilot counter-assay for S. cerevisiae lifespan shortening project, permissive growth control (AID 705;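 active means growth inhibition above 25% in both replicates, a cutoff set 3 SD above the mean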); settings: OD615, 24 h, at 10 µM, hits give high values
Method in brief: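 assay system = Saccharomyces cerevisiae strain carrying genetically modified DeaD replicative-lifespan system | technique = absorbance (optical density) at 615 nm | buffer or medium = permissive raffinose/galactose medium | timing = cells pre-grown 4 h, then 24 h compound exposure, 30 °C humidified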

[2] = S. cerevisiae growth inhibition in restrictive medium, OD615, pilot screen, restrictive growth control, yeast lifespan reduction project (AID 706;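 active means growth inhibition above a set limit, 3 SD over mean compound inhibition, in both replicates, cut at about 43% in these data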;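 further: modified DeaD lifespan yeast strain shifted to restrictive glucose medium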); settings: OD615, 48 h, at 10 µM, hits give high values
Method in brief: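 System: modified S. cerevisiae. Buffer or medium: CSMM-D glucose medium. Incubation: 4 h pre-growth plus 48 h compound exposure, 30 °C. Detection: absorbance (optical density) measured at 615 nm.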

[3] = doxorubicin toxicity protection in MRP-1 cells – H69AR cells, CellTiter-Glo, duplicate, MRP-1 activator project, pilot screen (AID 807); settings: H69AR viability with doxorubicin, CellTiter-Glo luminescence; at 10 µM; hits give high values;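 further: compound pretreatment 18-22 h then 72 h combined with doxorubicin; 0% = doxorubicin alone and 100% = vehicle without doxorubicin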
[4] = viability of HCT116 without oncogenic beta-catenin – human colon tumor cells, pilot screen (AID 823;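 active means cell viability at or below a set limit in both duplicate runs, the limit being the all-compound median minus 4 SD, cut at about 23% in these data, passing the limit was not always enough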;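 further: 0% = wells killed by 20 µM Hyamine and 100% = untreated DMSO cell wells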); settings: HCT116 beta-catenin knockout viability, CellTiter-Glo, 60 h; at 10 µM; hits give low values
[5] = viability of PTEN-null HCT116 cells – cell-based, HCT116 clonal line, CellTiter-Glo, pilot screen (AID 824;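 active means viability at or below 27.92% in each of two runs, the all-compound median minus 4 SD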;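 further: 0% = 20 µM Hyamine control and 100% = vehicle cell control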); settings: HCT116 PTEN-deleted viability, 60 h, at 10 µM, hits give low values
[6] = RAM pathway blockade in budding yeast – dse1pr::URA3 reporter, 5-FOA selection, pilot screen (AID 869;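 active means inhibition over a set limit, the all-compound mean plus 3 SD, in both replicate runs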;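 further: 0% = DMSO wells with no growth and 100% = 10 µM 1-NA-PP1 with full growth; RAM network block rescues cells from 5-FOA so hits raise OD615 growth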); settings: S. cerevisiae dse1pr::URA3 5-FOA growth, OD615, 2 d; at 10 µM; hits give high values; strain carries analog-sensitive mutant Cbk1 kinase
[7] = RAM signaling pathway blockade in yeast – S. cerevisiae, Pdr1DBD-CYC8 efflux-inhibited sensitized strain, primary screen (AID 1298;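 active means RAM network inhibition above 8.4% in each of two replicates, 3 SD over the compound average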;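 further: 0% = DMSO untreated cells without growth and 100% = 10 µM 1-NA-PP1 full growth; higher means more yeast growth rescued from 5-FOA killing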); settings: S. cerevisiae cbk1-as DSE1-URA3 strain, 5-FOA growth OD615, 2 d; at 50 µM; hits give high values

Brc1ccc(C2Nc3cccc4cccc(c34)N2)o1
inactive: growth inhibition [1] -13.8% | growth inhibition [2] -9.64% | viability increase [3] -0.34% | viability [4] 85.9% | viability [5] 92.5% | inhibition [6] 2.66% | RAM network inhibition [7] 1.71%

O=C(Nc1nc(-c2ccc3c(c2)OCO3)cs1)C1COc2ccccc2O1 (stereo not drawn)
inactive: growth inhibition [1] 0.51% | growth inhibition [2] 3.12% | viability increase [3] 1.56% | viability [4] 99.8% | viability [5] 88.9% | inhibition [6] 2.81% | RAM network inhibition [7] 4.11%

OC(C#CCN1CCCC1)c1ccccc1 (stereo not drawn)
inactive: growth inhibition [1] -1.08% | growth inhibition [2] -5.8% | viability increase [3] -0.22% | viability [4] 91.6% | viability [5] 98.8% | inhibition [6] 0.7% | RAM network inhibition [7] -0.43%

O=C(NCc1ccc(Cl)c(Cl)c1)c1cccnc1
inactive: growth inhibition [1] -7.96% | growth inhibition [2] 4.69% | viability increase [3] -1.74% | viability [4] 99% | viability [5] 90.9% | inhibition [6] 0.58% | RAM network inhibition [7] 3.32%

Cc1ccc(-c2n[nH]c(=S)n2C)cc1
inactive: growth inhibition [1] -2.22% | growth inhibition [2] 11.2% | viability increase [3] -1.46% | viability [4] 97.5% | viability [5] 101% | inhibition [6] 2.21% | RAM network inhibition [7] 3.7%

COc1ccc(N)cc1C#N
inactive: growth inhibition [1] -7.31% | growth inhibition [2] -5.58% | viability increase [3] -3.17% | viability [4] 98.5% | viability [5] 93.6% | inhibition [6] 1.06% | RAM network inhibition [7] 1.63%

Cn1c(=O)c2c(SCC(=O)NCc3ccco3)nc(CC(C)(C)C)nc2n(C)c1=O
inactive: growth inhibition [1] -3.79% | growth inhibition [2] -0.895% | viability increase [3] -4.81% | viability [4] 72.5% | viability [5] 70.6% | inhibition [6] 0.775% | RAM network inhibition [7] 5.97%

O=C(C1CCCN1S(=O)(=O)c1cccc2cccnc12)N1CCc2ccccc2C1 (stereo not drawn)
inactive: growth inhibition [1] -8.21% | growth inhibition [2] -13.1% | viability increase [3] -1.96% | viability [4] 92.3% | viability [5] 86.7% | inhibition [6] 0.745% | RAM network inhibition [7] 0.84%

COc1ccccc1OCC(=O)Nc1ccc(S(=O)(=O)N2CCCCCC2)cc1
inactive: growth inhibition [1] -10.1% | growth inhibition [2] -4.95% | viability increase [3] 0.4% | viability [4] 83.1% | viability [5] 82.1% | inhibition [6] 2.08% | RAM network inhibition [7] 10.1%

O=C(NCCc1ccccc1)C1CCN(S(=O)(=O)c2cccnc2)CC1
inactive: growth inhibition [1] -7.37% | growth inhibition [2] 0.25% | viability increase [3] -0.16% | viability [4] 104% | viability [5] 94.8% | inhibition [6] 1.88% | RAM network inhibition [7] 1.62%

O=C1c2cccnc2C(=O)N1Cc1ccccc1
inactive: growth inhibition [1] -1.31% | growth inhibition [2] -3.01% | viability increase [3] -0.58% | viability [4] 101% | viability [5] 101% | inhibition [6] 0.015% | RAM network inhibition [7] 0.79%

C=CCc1ccccc1OCC(O)CN1CCN(c2ccccc2OC)CC1 (stereo not drawn)
inactive: growth inhibition [1] -21.5% | growth inhibition [2] -25% | viability increase [3] -4.59% | viability [4] 56.3% | viability [5] 63.5% | inhibition [6] 1.39% | RAM network inhibition [7] 4.75%

COC(=O)CC1=C(C)C(=O)CC2C(C)(C)CCCC12C (stereo not drawn)
inactive: growth inhibition [1] 4.86% | growth inhibition [2] -8.22% | viability increase [3] 1.01% | viability [4] 85.6% | viability [5] 94% | inhibition [6] 1.27% | RAM network inhibition [7] 4.48%

CC(C)OC(=O)c1nnc(Cc2ccc(F)cc2)o1
inactive: growth inhibition [1] 4.28% | growth inhibition [2] 8.2% | viability increase [3] 2.12% | viability [4] 113% | viability [5] 107% | inhibition [6] 0.82% | RAM network inhibition [7] 7.85%

Cc1ccc(NC(=O)C2CCCN2S(=O)(=O)c2ccc3c(c2)CCC(=O)N3)cc1Cl (stereo not drawn)
inactive: growth inhibition [1] -9.43% | growth inhibition [2] 8.74% | viability increase [3] 3.52% | viability [4] 81.8% | viability [5] 85.8% | inhibition [6] 2.66% | RAM network inhibition [7] 3.45%

Cc1cc(C(=O)Nc2nnc(C3CCCCC3)s2)cs1
inactive: growth inhibition [1] -9.12% | growth inhibition [2] 1.04% | viability increase [3] 1.38% | viability [4] 94.7% | viability [5] 101% | inhibition [6] 4.87% | RAM network inhibition [7] 9.03%

C=C(C)Cn1c(COc2ccccc2)nnc1SCC(=O)O
inactive: growth inhibition [1] -9.65% | growth inhibition [2] -7.02% | viability increase [3] -4.09% | viability [4] 89.7% | viability [5] 90.6% | inhibition [6] 0.3% | RAM network inhibition [7] 0.88%

CCN1C(=O)N(CC)C(O)(c2ccccc2)C1(O)c1ccccc1 (stereo not drawn)
inactive: growth inhibition [1] -12.7% | growth inhibition [2] -8.41% | viability increase [3] -2.16% | viability [4] 97.1% | viability [5] 94.8% | inhibition [6] 2.12% | RAM network inhibition [7] 6.55%

O=C(C1CCC(CNc2c(N3CCCCC3)c(=O)c2=O)CC1)N1CCCCC1 (stereo not drawn)
inactive: growth inhibition [1] -8.65% | growth inhibition [2] -19.7% | viability increase [3] -1.79% | viability [4] 94.3% | viability [5] 93.6% | inhibition [6] 1.09% | RAM network inhibition [7] 7.26%

COc1ccccc1S(=O)(=O)Cc1ccc(C(=O)NCCN(C)C)o1
inactive: growth inhibition [1] -6.73% | growth inhibition [2] 5% | viability increase [3] -0.73% | viability [4] 106% | viability [5] 98.2% | inhibition [6] 1.9% | RAM network inhibition [7] 0.1%

CCN1CCN(S(=O)(=O)c2ccc3[nH]c(=O)oc3c2)CC1
inactive: growth inhibition [1] -9.66% | growth inhibition [2] -6.6% | viability increase [3] -0.48% | viability [4] 104% | viability [5] 107% | inhibition [6] 1.5% | RAM network inhibition [7] 4.74%

COc1ccccc1CNC(=O)CS(=O)Cc1nc(-c2ccccc2C)oc1C (stereo not drawn)
inactive: growth inhibition [1] -4.17% | growth inhibition [2] 12.7% | viability increase [3] -0.18% | viability [4] 101% | viability [5] 93.4% | inhibition [6] 1.66% | RAM network inhibition [7] 2.33%

CCc1cc2c(NCC3CCCO3)ncnc2s1 (stereo not drawn)
inactive: growth inhibition [1] 2.17% | growth inhibition [2] 9.07% | viability increase [3] 0.8% | viability [4] 102% | viability [5] 95.6% | inhibition [6] 0.34% | RAM network inhibition [7] 4.46%

CCOC(=O)N1CCN(c2c(NCc3ccccn3)c(=O)c2=O)CC1
inactive: growth inhibition [1] 8.16% | growth inhibition [2] 18.2% | viability increase [3] -1.44% | viability [4] 103% | viability [5] 96% | inhibition [6] 1.28% | RAM network inhibition [7] 1.45%
